Experimental data reported in ChEMBL document CHEMBL4680130, “Substituted 4-phenylthiazoles: Development of potent and selective A, A and dual A/A adenosine receptor antagonists” (Eur J Med Chem, 2020).

What was measured:
[1] = molecular target: T1, Adenosine receptor A1 (Homo sapiens, UniProt P30542); test: Displacement of [3H]CCPA from human adenosine receptor A1 expressed in CHO cell membranes incubated for 90 mins by radioligand competition assay; parameters: species or system Cell membrane
T1 sequence (P30542 whole entry): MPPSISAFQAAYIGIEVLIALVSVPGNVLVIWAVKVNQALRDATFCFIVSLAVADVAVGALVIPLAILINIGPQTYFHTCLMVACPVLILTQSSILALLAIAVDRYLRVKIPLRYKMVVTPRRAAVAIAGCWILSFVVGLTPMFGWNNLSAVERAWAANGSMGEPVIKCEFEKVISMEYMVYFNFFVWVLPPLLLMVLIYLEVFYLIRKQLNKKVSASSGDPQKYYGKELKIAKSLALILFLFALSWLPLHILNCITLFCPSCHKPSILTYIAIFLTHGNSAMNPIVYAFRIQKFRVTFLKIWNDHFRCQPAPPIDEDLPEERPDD

[2] = molecular target: T2, Adenosine receptor A1 (Rattus norvegicus, UniProt P25099); test: Displacement of [3H]CCPA from adenosine receptor A1 in rat brain cortex membranes incubated for 90 mins by radioligand competition assay; type: cell membranes, Cell membrane
T2 sequence (P25099 whole entry): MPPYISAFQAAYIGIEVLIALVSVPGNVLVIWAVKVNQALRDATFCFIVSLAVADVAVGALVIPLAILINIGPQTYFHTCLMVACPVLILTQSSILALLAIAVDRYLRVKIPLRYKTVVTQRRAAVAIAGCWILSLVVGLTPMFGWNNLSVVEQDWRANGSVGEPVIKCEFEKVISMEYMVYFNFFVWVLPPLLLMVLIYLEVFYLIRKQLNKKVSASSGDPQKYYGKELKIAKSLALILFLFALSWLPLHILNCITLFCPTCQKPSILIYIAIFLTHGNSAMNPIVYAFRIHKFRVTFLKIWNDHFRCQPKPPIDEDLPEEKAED

[3] = molecular target: T3, Adenosine receptor A2a (Homo sapiens, UniProt P29274); test: Displacement of [3H]MSX2 from human adenosine receptor A2A expressed in HEK293 cell membranes incubated for 30 mins by radioligand competition assay; parameters: species or system Cell membrane
T3 sequence (P29274 whole entry): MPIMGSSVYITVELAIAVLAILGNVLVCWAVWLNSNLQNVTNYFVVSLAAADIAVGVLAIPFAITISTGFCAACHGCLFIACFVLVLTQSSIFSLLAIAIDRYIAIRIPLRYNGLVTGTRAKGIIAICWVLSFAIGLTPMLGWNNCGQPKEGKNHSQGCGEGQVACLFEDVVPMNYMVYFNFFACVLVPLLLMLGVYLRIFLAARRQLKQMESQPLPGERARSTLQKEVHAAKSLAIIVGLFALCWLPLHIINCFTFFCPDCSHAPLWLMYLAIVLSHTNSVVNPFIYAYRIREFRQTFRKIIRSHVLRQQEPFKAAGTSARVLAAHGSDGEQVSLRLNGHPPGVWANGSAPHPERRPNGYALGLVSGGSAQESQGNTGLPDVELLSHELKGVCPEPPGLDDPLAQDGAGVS

[4] = molecular target: Adenosine receptor A2a (Rattus norvegicus, UniProt P30543); test: Displacement of [3H]MSX2 from adenosine receptor A2A in rat brain striatum membranes incubated for 30 mins by radioligand competition assay; type: cell membranes, Cell membrane
Sequence of Adenosine receptor A2a (Rattus norvegicus, UniProt P30543) (P30543 whole entry): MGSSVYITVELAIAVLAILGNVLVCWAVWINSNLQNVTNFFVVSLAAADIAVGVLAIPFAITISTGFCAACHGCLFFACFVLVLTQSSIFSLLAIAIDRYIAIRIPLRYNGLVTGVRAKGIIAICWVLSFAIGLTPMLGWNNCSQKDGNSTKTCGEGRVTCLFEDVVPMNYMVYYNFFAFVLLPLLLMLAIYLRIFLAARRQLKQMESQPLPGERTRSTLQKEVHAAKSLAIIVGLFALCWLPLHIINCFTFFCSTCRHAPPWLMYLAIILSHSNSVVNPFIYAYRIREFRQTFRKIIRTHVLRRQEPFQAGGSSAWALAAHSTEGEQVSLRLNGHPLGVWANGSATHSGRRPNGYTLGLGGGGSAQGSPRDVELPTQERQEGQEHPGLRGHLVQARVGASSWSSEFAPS

[5] = molecular target: T4, Adenosine receptor A2b (Homo sapiens, UniProt P29275); test: Displacement of [3H]PSB-603 from human adenosine receptor A2B expressed in CHO cell membranes incubated for 75 mins by radioligand competition assay; parameters: species or system Cell membrane
T4 sequence (P29275 whole entry): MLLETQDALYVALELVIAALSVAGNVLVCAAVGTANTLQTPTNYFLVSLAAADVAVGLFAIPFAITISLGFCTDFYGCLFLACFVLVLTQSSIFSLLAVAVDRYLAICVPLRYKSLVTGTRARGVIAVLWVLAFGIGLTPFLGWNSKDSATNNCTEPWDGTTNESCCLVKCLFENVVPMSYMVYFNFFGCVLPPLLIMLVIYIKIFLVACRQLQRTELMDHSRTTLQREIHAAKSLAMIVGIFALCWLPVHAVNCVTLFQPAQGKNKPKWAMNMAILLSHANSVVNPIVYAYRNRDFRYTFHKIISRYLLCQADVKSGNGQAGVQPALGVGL

[6] = molecular target: T5, Adenosine receptor A3 (Homo sapiens, UniProt P0DMS8); test: Displacement of [3H]PSB-11 from human adenosine receptor A3 expressed in CHO cell membranes incubated for 60 mins by radioligand competition assay; parameters: species or system Cell membrane
T5 sequence (P0DMS8 whole entry): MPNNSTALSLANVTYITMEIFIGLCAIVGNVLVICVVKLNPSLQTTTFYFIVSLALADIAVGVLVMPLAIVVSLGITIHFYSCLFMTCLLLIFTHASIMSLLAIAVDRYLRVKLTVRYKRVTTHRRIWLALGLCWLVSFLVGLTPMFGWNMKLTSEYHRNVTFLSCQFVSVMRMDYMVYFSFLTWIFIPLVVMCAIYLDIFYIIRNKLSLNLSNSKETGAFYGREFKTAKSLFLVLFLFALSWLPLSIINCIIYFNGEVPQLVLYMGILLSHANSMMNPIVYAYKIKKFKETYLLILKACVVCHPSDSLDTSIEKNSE

[7] = molecular target: T2, Adenosine receptor A1; test: Displacement of [3H]DPCPX from rat brain cortical membrane A1AR in absence of GTP by scintillation counting analysis; type: cell membranes, Cortex, Cell membrane
[8] = molecular target: T2, Adenosine receptor A1; test: Displacement of [3H]DPCPX from rat brain cortical membrane A1AR in presence of 100 uM of GTP by scintillation counting analysis; type: cell membranes, Cortex, Cell membrane
[9] = molecular target: T2, Adenosine receptor A1; test: Displacement of [3H]CCPA from rat adenosine receptor A1 by radioligand competition assay
Method in brief: (§1)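 A1 competition binding with [3H]CCPA, 0.5 nM. Membranes: CHO cells expressing human A1, or rat brain cortex. Membranes preincubated 20 min with adenosine deaminase (2 U/mL per mg protein). Incubation 90 min at rt in 50 mM Tris-HCl pH 7.4 with 2.5% final DMSO. Nonspecific binding defined by 10 µM 2-chloroadenosine. GF/B filtration, scintillation counting.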

[10] = molecular target: T2, Adenosine receptor A1; test: Displacement of [3H]DPCPX from rat adenosine receptor A1 by radioligand competition assay
Method in brief: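 Rat brain cortical membranes, [3H]DPCPX 0.4 nM. Nonspecific binding defined by 10 μM DPCPX. Curves run with and without 100 μM GTP. Incubation 90 min at rt in 50 mM Tris-HCl pH 7.4, after 20 min adenosine deaminase preincubation. Filtration, then scintillation counting. GTP shift is the IC50 with GTP divided by the IC50 without GTP.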

[11] = molecular target: T6, Adenosine receptor A3 (Rattus norvegicus, UniProt P28647); test: Displacement of [3H]NECA from rat adenosine receptor A3 expressed in CHO cell membranes incubated for 60 mins by radioligand competition assay; parameters: species or system Cell membrane
T6 sequence (P28647 whole entry): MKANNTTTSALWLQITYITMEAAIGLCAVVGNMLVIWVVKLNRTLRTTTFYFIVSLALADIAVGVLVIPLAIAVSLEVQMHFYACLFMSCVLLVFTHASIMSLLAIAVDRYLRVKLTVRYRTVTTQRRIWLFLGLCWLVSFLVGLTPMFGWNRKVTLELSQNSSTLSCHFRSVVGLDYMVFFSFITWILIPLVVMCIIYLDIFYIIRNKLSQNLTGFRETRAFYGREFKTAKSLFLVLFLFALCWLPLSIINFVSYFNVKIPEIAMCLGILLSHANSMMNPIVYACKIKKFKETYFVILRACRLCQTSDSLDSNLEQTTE

[12] = molecular target: T7, Adenosine receptor A2b (Homo sapiens) (UniProt P29275); test: Displacement of [3H]PSB-603 from human adenosine receptor A2B expressed in CHO cell membranes at 0.1 uM incubated for 75 mins by radioligand competition assay relative to control; details: Cell membrane
T7 sequence (whole entry): T4 sequence (P29275 whole entry)
Method in brief: (§2)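 CHO membranes expressing human or rat A2B, [3H]PSB-603 0.3 nM. Nonspecific binding defined by 10 µM DPCPX. Preincubated 20 min with adenosine deaminase, then 75 min at rt in Tris-HCl pH 7.4 with 2.5% DMSO. Filters washed with ice-cold 50 mM Tris-HCl containing 0.1% BSA; scintillation counting.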

[13] = molecular target: T8, Adenosine receptor A1 (Rattus norvegicus) (UniProt P25099); test: Displacement of [3H]CCPA from adenosine receptor A1 in rat brain cortex membranes at 0.1 uM incubated for 90 mins by radioligand competition assay; details: Cell membrane, filed as antagonist; method in brief: as §1
T8 sequence (whole entry): T2 sequence (P25099 whole entry)

[14] = molecular target: Adenosine receptor A2a (Rattus norvegicus) (UniProt P30543); test: Displacement of [3H]MSX2 from adenosine receptor A2A in rat brain striatum membranes at 0.1 uM incubated for 30 mins by radioligand competition assay relative to control; details: Cell membrane
Sequence of Adenosine receptor A2a (Rattus norvegicus) (P30543 whole entry): as the sequence (P30543 whole entry) above
Method in brief: (§3)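 A2A binding, [3H]MSX-2 1.0 nM. Membranes: rat brain striatum, or HEK293 cells expressing human A2A. Adenosine deaminase preincubation 20 min, then 30 min at rt in 50 mM Tris-HCl pH 7.4 with 2.5% DMSO. Nonspecific binding defined by 50 µM NECA. GF/B filtration, scintillation counting. Single-concentration percent inhibition, ≥3 experiments in duplicate or triplicate.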

[15] = molecular target: T9, Adenosine receptor A3 (Rattus norvegicus) (UniProt P28647); test: Displacement of [3H]NECA from rat adenosine receptor A3 expressed in CHO cell membranes at 0.1 uM incubated for 60 mins by radioligand competition assay relative to control; details: Cell membrane
T9 sequence (whole entry): T6 sequence (P28647 whole entry)
Method in brief: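 CHO membranes expressing rat A3, [3H]NECA 10 nM. Nonspecific binding defined by 100 µM R-PIA. Preincubated 20 min with adenosine deaminase, then 60 min at rt in 50 mM Tris-HCl pH 7.4 with 2.5% DMSO. GF/B filtration, scintillation counting.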

[16] = molecular target: T10, Adenosine receptor A2b (Rattus norvegicus, UniProt P29276); test: Displacement of [3H]PSB-603 from rat adenosine receptor A2B expressed in CHO cell membranes incubated for 75 mins by radioligand competition assay; parameters: species or system Cell membrane; method in brief: as §2
T10 sequence (P29276 whole entry): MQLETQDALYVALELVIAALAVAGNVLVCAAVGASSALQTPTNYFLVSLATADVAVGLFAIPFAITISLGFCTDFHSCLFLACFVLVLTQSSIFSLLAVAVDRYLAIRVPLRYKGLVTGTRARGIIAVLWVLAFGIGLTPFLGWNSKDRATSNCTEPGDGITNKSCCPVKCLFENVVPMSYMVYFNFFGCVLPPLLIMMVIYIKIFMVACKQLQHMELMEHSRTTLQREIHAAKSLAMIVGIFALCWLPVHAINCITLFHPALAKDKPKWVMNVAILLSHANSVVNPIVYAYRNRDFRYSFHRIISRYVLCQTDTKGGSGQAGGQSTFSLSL

[17] = molecular target: T3, Adenosine receptor A2a; test: Displacement of [3H]MSX2 from human adenosine receptor A2A expressed in HEK293 cell membranes at 0.1 uM incubated for 30 mins by radioligand competition assay relative to control; details: Cell membrane, in the assay text read “at 1 uM” for “at 0.1 uM”; method in brief: as §3
[18] = molecular target: T11, Adenosine receptor A3 (Homo sapiens) (UniProt P0DMS8); test: Displacement of [3H]PSB-11 from human adenosine receptor A3 expressed in CHO cell membranes at 0.1 uM incubated for 60 mins by radioligand competition assay; details: Cell membrane, dose 1 µM, in the assay text read “1 uM” for “0.1 uM”
T11 sequence (whole entry): T5 sequence (P0DMS8 whole entry)
Method in brief: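 CHO membranes expressing human A3, [3H]PSB-11 0.5 nM. Nonspecific binding defined by 100 µM R-PIA. Adenosine deaminase preincubation 20 min, then 60 min at rt in 50 mM Tris-HCl pH 7.4 with 2.5% DMSO. Filtered on GF/B, scintillation counted.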

Row | Compound | Ki [1] [nM] | Ki [2] [nM] | Ki [3] [nM] | Ki [4] [nM] | Ki [5] [nM] | Ki [6] [nM] | IC50 [7] [nM] | IC50 [8] [nM] | Ki [9] [nM] | Ki [10] [nM] | Ki [11] [nM] | inhibition [12] [%] | inhibition [13] [%] | inhibition [14] [%] | inhibition [15] [%] | Ki [16] [nM] | inhibition [17] [%] | inhibition [18] [%]
1 | O=C(Nc1nc(-c2ccccc2)c(C(=O)c2ccc(Cl)cc2)s1)c1ccccc1 | 24.4 | 0.939 | 39.1 | 1670 | > 100 | 428 | 0.0929 | 0.0981 | 0.939 | 0.0867 | – | – | – | – | – | – | – | –
2 | COc1ccc(C(=O)Nc2nc(-c3ccccc3)c(-c3nc4ccccc4c(=O)n3-c3ccc(C)cc3)s2)cc1 | > 1000 | > 1000 | > 1000 | > 1000 | > 100 | 27.8 | – | – | – | – | > 10000 | 2 | 25 | 15 | 15 | – | – | –
3 | O=C(Nc1nc(-c2ccccc2)c(-c2nc3ccccc3c(=O)n2-c2ccc(Cl)cc2)s1)c1ccccc1 | > 1000 | > 1000 | > 1000 | > 1000 | > 100 | 83.3 | – | – | – | – | > 10000 | 12 | 16 | 7 | 22 | – | – | –
4 | COc1ccc(C(=O)Nc2nc(-c3ccccc3)c(C(=O)c3ccc(Cl)cc3)s2)cc1 | 32.3 | 1.01 | > 1000 | > 1000 | > 100 | > 1000 | – | – | – | – | > 10000 | – | – | 12 | – | > 100 | – | –
5 | O=C(Nc1nc(-c2ccccc2)c(C(=O)c2ccc(F)cc2F)s1)c1ccccc1 | 55.3 | 2.79 | 77.7 | > 1000 | > 100 | 67.8 | 3.15 | 3.14 | 2.79 | 2.93 | – | – | – | – | – | – | – | –

Now from value to compound:

Row | Ki [1] [nM] | Ki [2] [nM] | Ki [3] [nM] | Ki [4] [nM] | Ki [5] [nM] | Ki [6] [nM] | IC50 [7] [nM] | IC50 [8] [nM] | Ki [9] [nM] | Ki [10] [nM] | Ki [11] [nM] | inhibition [12] [%] | inhibition [13] [%] | inhibition [14] [%] | inhibition [15] [%] | Ki [16] [nM] | inhibition [17] [%] | inhibition [18] [%] | Compound
6 | 7.57 | 0.348 | > 1000 | 1210 | > 100 | 42.2 | 0.067 | 0.084 | 0.348 | 0.0628 | – | 2 | – | – | – | – | – | – | Cc1ccc(C(=O)c2sc(NC(=O)c3ccco3)nc2-c2ccccc2)cc1
7 | > 1000 | – | > 1000 | > 1000 | > 100 | > 1000 | – | – | – | – | – | 0 | 54 | 16 | – | – | 14 | 24 | COc1ccc(C(=O)Nc2nc(-c3ccccc3)c(C(=O)c3ccc(F)cc3F)s2)cc1
